Assay results reported in ChEMBL document CHEMBL1933006, “Mechanistic analysis of muraymycin analogues: a guide to the design of MraY inhibitors” (J Med Chem, 2011).
Converted amounts (≈) assume the structure as drawn.

Key:
Assay type in all cases: functional
Staphylococcus aureus [1] = assay: Antibacterial activity against methicillin-resistant Staphylococcus aureus isolate SR3637 after 20 hrs by broth microdilution method; conditions: isolate SR3637, 20 h
Method in brief: (§1)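 NCCLS broth microdilution in cation-adjusted Mueller–Hinton broth. Serial 2-fold compound dilutions were inoculated with 5 × 10⁴ CFU per 0.1 mL and incubated at 35 °C for 20 h before scoring the MIC.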

Enterococcus faecalis [2] = assay: Antibacterial activity against Enterococcus faecalis ATCC 29212 after 20 hrs by broth microdilution method; conditions: ATCC 29212, 20 h; method in brief: as §1
Enterococcus faecium [3] = assay: Antibacterial activity against vancomycin-resistant Enterococcus faecium SR7917 after 20 hrs by broth microdilution method; conditions: SR7917, 20 h; method in brief: as §1
Enterococcus faecalis [4] = assay: Antibacterial activity against vancomycin-resistant Enterococcus faecalis SR7914 after 20 hrs by broth microdilution method; conditions: SR7914, 20 h; method in brief: as §1
Staphylococcus aureus [5] = assay: Antibacterial activity against methicillin-sensitive […] Staphylococcus aureus ATCC 29213 after 20 hrs by broth microdilution method; conditions: ATCC 29213, 20 h; method in brief: as §1
Enterococcus faecium [6] = assay: Antibacterial activity against Enterococcus faecium ATCC 19434 after 20 hrs by broth microdilution method; conditions: ATCC 19434, 20 h; method in brief: as §1

Structure (SMILES)	MIC (Staphylococcus aureus [1]) [µg/mL]	MIC (Enterococcus faecalis [2]) [µg/mL]	MIC (Enterococcus faecium [3]) [µg/mL]	MIC (Enterococcus faecalis [4]) [µg/mL]	MIC (Staphylococcus aureus [5]) [µg/mL]	MIC (Enterococcus faecium [6]) [µg/mL]
CCCCCCCCCCCCCCC[C@H](NC(=O)[C@@H](N)CCCN)C(=O)NCCCN[C@H](C(=O)O)[C@H](O[C@@H]1O[C@H](CN)[C@@H](O)[C@H]1O)[C@H]1O[C@@H](n2ccc(=O)[nH]c2=O)[C@H](O)[C@@H]1O	4 (≈ 4.51 µM)	4 (≈ 4.51 µM)	8 (≈ 9.02 µM)	4 (≈ 4.51 µM)	4 (≈ 4.51 µM)	–
CCCCOc1ccc(-c2ccc(CC[C@@H](NC(=O)[C@@H](NC(=O)N[C@H](C(=O)O)C(C)C)[C@@H]3CCNC(=N)N3)C(=O)NCCCN[C@H](C(=O)O)[C@H](O[C@@H]3O[C@H](CN)[C@@H](O)[C@H]3O)[C@H]3O[C@@H](n4ccc(=O)[nH]c4=O)[C@H](O)[C@@H]3O)cc2)cc1	64 (≈ 57.5 µM)	32 (≈ 28.8 µM)	8 (≈ 7.19 µM)	64 (≈ 57.5 µM)	64 (≈ 57.5 µM)	4 (≈ 3.6 µM)
CCCCCCCCCCCCCCC[C@@H](NC(=O)[C@H](CCCN)NC(=O)N[C@H](C(=O)O)C(C)C)C(=O)NCCCN[C@H](C(=O)O)[C@H](O[C@@H]1O[C@H](CN)[C@@H](O)[C@H]1O)[C@H]1O[C@@H](n2ccc(=O)[nH]c2=O)[C@H](O)[C@@H]1O	8 (≈ 7.77 µM)	8 (≈ 7.77 µM)	8 (≈ 7.77 µM)	8 (≈ 7.77 µM)	4 (≈ 3.88 µM)	–
CCCCCCCCCCCCCCC[C@H](NC(=O)[C@@H](N)[C@@H]1CCNC(=N)N1)C(=O)NCCCN[C@H](C(=O)O)[C@H](O[C@@H]1O[C@H](CN)[C@@H](O)[C@H]1O)[C@H]1O[C@@H](n2ccc(=O)[nH]c2=O)[C@H](O)[C@@H]1O	8 (≈ 8.63 µM)	4 (≈ 4.31 µM)	8 (≈ 8.63 µM)	4 (≈ 4.31 µM)	8 (≈ 8.63 µM)	–
CC(C)[C@H](NC(=O)N[C@H](C(=O)N[C@H](CCCCCCCc1ccc(-c2ccccc2)cc1)C(=O)NCCCN[C@H](C(=O)O)[C@H](O[C@@H]1O[C@H](CN)[C@@H](O)[C@H]1O)[C@H]1O[C@@H](n2ccc(=O)[nH]c2=O)[C@H](O)[C@@H]1O)[C@@H]1CCNC(=N)N1)C(=O)O	16 (≈ 14.4 µM)	8 (≈ 7.21 µM)	4 (≈ 3.6 µM)	16 (≈ 14.4 µM)	8 (≈ 7.21 µM)	4 (≈ 3.6 µM)
CCCCCCCCCCCCCCC[C@H](NC(=O)[C@@H](N)CCCSC)C(=O)NCCCN[C@H](C(=O)O)[C@H](O[C@@H]1O[C@H](CN)[C@@H](O)[C@H]1O)[C@H]1O[C@@H](n2ccc(=O)[nH]c2=O)[C@H](O)[C@@H]1O	8 (≈ 8.71 µM)	4 (≈ 4.36 µM)	8 (≈ 8.71 µM)	4 (≈ 4.36 µM)	8 (≈ 8.71 µM)	–
CCCCCCCCCCCCCCC[C@H](NC(=O)[C@@H](NC(=O)N[C@H](C(=O)O)C(C)C)[C@H]1CCNC(=N)N1)C(=O)NCCCN[C@H](C(=O)O)[C@H](O[C@@H]1O[C@H](CN)[C@@H](O)[C@H]1O)[C@H]1O[C@@H](n2ccc(=O)[nH]c2=O)[C@H](O)[C@@H]1O	2 (≈ 1.87 µM)	2 (≈ 1.87 µM)	2 (≈ 1.87 µM)	4 (≈ 3.74 µM)	2 (≈ 1.87 µM)	–
CCCCCCCCCCCCCCC[C@H](NC(=O)[C@H](CCCN)NC(=O)N[C@H](C(=O)O)C(C)C)C(=O)NCCCN[C@H](C(=O)O)[C@H](O[C@@H]1O[C@H](CN)[C@@H](O)[C@H]1O)[C@H]1O[C@@H](n2ccc(=O)[nH]c2=O)[C@H](O)[C@@H]1O	2 (≈ 1.94 µM)	8 (≈ 7.77 µM)	4 (≈ 3.88 µM)	8 (≈ 7.77 µM)	4 (≈ 3.88 µM)	–
CCCCCCCCCCCCCCC[C@@H](NC(=O)[C@@H](N)[C@@H]1CCNC(=N)N1)C(=O)NCCCN[C@H](C(=O)O)[C@H](O[C@@H]1O[C@H](CN)[C@@H](O)[C@H]1O)[C@H]1O[C@@H](n2ccc(=O)[nH]c2=O)[C@H](O)[C@@H]1O	8 (≈ 8.63 µM)	4 (≈ 4.31 µM)	8 (≈ 8.63 µM)	8 (≈ 8.63 µM)	8 (≈ 8.63 µM)	–
